Experimental data from article PMC4136418 (Drug development and industrial pharmacy, 2013).
Values after ≈ are worked out from the molar mass of the structure shown.

Legend:
Dynamic vapor sorption = assay type: physicochemical; settings: 25°C/80% RH
Summary of the method: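 Test compound powder (about 7 mg) is dried at 0% RH for at least 2 h at 40 °C. Sorption then runs isothermally at 25 °C, with RH stepped from 0 to 90% and back to 0%.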

HIV-1 [1] = assay type: cell-based; settings: for Anti-HIV activity: drug present at constant levels throughout the HIV infection process, 48 h
HIV = settings: cited from earlier work
[2] = Human ectocervical tissue permeability study; assay type: in vitro ADME
HIV-1 [3] = assay type: cell-based; settings: 16 h pretreatment, drug removed before HIV exposure
[4] = Solubility in buffers, Vaginal Fluid Simulant and organic solvents; assay type: physicochemical
[5] = Transport across Caco-2 cell monolayers; assay type: in vitro ADME, human; settings: human; for Papp A→B at 2 h, 25 μg/ml: Caco-2, Papp (a–b)
Summary of the method: (§1)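 Caco-2 cells (passages 27–32) are grown on 4.2 cm2 polycarbonate inserts and used on days 21–24 if TEER exceeds 600 Ωcm2. HBSS is buffered with […] (pH 5.5, 6.5) or HEPES (pH 7.4); monolayers are preincubated 20 min. The pH study uses 25 μg/ml apical, basolateral pH 7.4. Bidirectional runs use 2.5–250 μg/ml at pH 7.4. Incubation is 2 h at 37 °C with sampling to 120 min; HPLC gives Papp = (dQ/dt)/(A×C0); n = 3.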

Caco-2 cell monolayers = test: Transport across Caco-2 cell monolayers; assay type: in vitro ADME, human
Summary of the method: as §1

Stability study = assay type: physicochemical; settings: all test conditions: pH 3.0–9.0, 25, 40 or 65 °C, light, 0.02% hydrogen peroxide; up to 21 days
[6] = In vitro cytotoxicity, MTT assay, CaSki cells; assay type: cell-based; settings: human
Summary of the method: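 Cells are grown at 37 °C in 5% CO2 with 10% FBS and penicillin-streptomycin: A 431 in DMEM, CaSki in RPMI 1640. They are seeded at 1 × 10^4/well, grown 24 h, then exposed to 1 ng/ml–50 μg/ml compound for 24, 48 or 72 h. Fresh medium plus MTT (5 mg/ml solution) follows for 4 h. Formazan is dissolved in DMSO and read at 595 nm; n = 8.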

C#C[C@]1(CO)O[C@@H](n2cnc3c(N)nc(F)nc32)C[C@@H]1O [EFdA, 4′-Ethynyl-2-fluoro-2′-deoxyadenosine]
Moisture absorbed (Dynamic vapor sorption): approximately 10 % w/w | Selectivity index (CC50/EC50) (HIV-1 [1]; cell-based studies): greater than 1 × 10^3 | Anti-HIV activity (HIV-1 [1]): highly potent inhibitors | Potency relative to UC781 (HIV-1 [1]; drug present throughout infection): about two-fold more potent than UC781 | EC50 (HIV): ~0.07 nM | Papp at 6 h, 500 μg/ml ([2]; female, human, pH 7.4): 0.834 ×10⁻⁶ cm/s | Tissue morphology after exposure ([2]; human ectocervical tissues pre- and post-treatment): lack of any significant morphological changes | Protective or memory effect (HIV-1 [3]): retained anti-HIV protection similar to that seen when EFdA was present throughout the infection | solubility at 120 h ([4]; PBS, pH 6): 799 ± 8.7 µg/mL (≈ 2.73 mM) | solubility ([4]; Vaginal Fluid Simulant, pH 4.2): 887 µg/mL (≈ 3.03 mM) | solubility at 120 h ([4]; acid phthalate buffer, pH 3): 1510 ± 68.4 µg/mL (≈ 5.14 mM) | solubility at 120 h ([4]; acid phthalate buffer, pH 4): 1360 ± 48.3 µg/mL (≈ 4.63 mM) | solubility at 120 h ([4]; acid phthalate buffer, pH 4, aqueous buffer, thermodynamic from solid): 1620 ± 55.9 µg/mL (≈ 5.53 mM) | Change in solubility ([4]; from pH 6–9): no obvious change in solubility | Change in solubility with increase in ionic strength ([4]; pH 7.0 and 9.0): statistically significant decrease | Papp at 2 h ([5]; Caco-2): < 1 ×10⁻⁶ cm/s | efflux ratio at 2 h, 25 μg/ml ([5]; Caco-2): 8.01 | efflux ratio at 2 h, 250 μg/ml ([5]; Caco-2): 2.74 | Papp A→B at 2 h, 25 μg/ml ([5]; apical pH 5.5, basolateral pH 7.4): 0.367 ×10⁻⁶ cm/s | Papp A→B at 2 h, 25 μg/ml ([5]; apical pH 6.5, basolateral pH 7.4): 0.436 ×10⁻⁶ cm/s | Papp A→B at 2 h, 250 μg/ml ([5]; Caco-2, pH 7.4, Papp (a–b), 250 μg/ml, pH 7.4 both sides): 0.595 ×10⁻⁶ cm/s | Absorptive transport (a–b), drug in receptor compartment (Caco-2 cell monolayers; 2.5 μg/ml, pH 7.4, HPLC LOD 0.05 μg/ml): no EFdA was detected | Papp (b-a), fold lower than low and medium concentration treatments (Caco-2 cell monolayers; high concentration group (250 μg/ml)): about 2 fold | Drug remaining (Stability study): > 95% | CC50 at 48 h [6]: 47.8 ± 12.4 µg/mL (≈ 0.163 mM) | CC50 at 72 h [6]: 41.1 ± 8.78 µg/mL (≈ 0.14 mM)

CC(C)=CCOc1cc(NC(=S)c2ccoc2C)ccc1Cl [UC781, reference compound]
Anti-HIV activity (HIV-1 [1]): highly potent inhibitors | Protective or memory effect (HIV-1 [3]): substantial diminution of anti-HIV protection
